Experimental data published in article PMC5615838 (Toxicology Reports, 2016).

How the values were obtained:
CYP3A4 = CYP3A4 (Homo sapiens, UniProt P08684); assay: CYP inhibition, LC–MS/MS assay in human liver microsomes; type: in vitro ADME; conditions: pooled human liver microsomes, probe midazolam
How it was run: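 Follow-up CYP panel in pooled human liver microsomes with CYP-specific probe substrates; CYP-specific metabolites quantified by LC-MS/MS. Test compound at 10 μM. Percent inhibition reported.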

[1] = system: human peripheral blood lymphocytes; assay: in vitro chromosome aberration test; conditions: 200–1300 μg/mL, 3 or 21 hr exposure, ±S9
[2] = definitive developmental toxicity study; type: in vivo, rat

Sequence of CYP3A4 (P08684 whole entry): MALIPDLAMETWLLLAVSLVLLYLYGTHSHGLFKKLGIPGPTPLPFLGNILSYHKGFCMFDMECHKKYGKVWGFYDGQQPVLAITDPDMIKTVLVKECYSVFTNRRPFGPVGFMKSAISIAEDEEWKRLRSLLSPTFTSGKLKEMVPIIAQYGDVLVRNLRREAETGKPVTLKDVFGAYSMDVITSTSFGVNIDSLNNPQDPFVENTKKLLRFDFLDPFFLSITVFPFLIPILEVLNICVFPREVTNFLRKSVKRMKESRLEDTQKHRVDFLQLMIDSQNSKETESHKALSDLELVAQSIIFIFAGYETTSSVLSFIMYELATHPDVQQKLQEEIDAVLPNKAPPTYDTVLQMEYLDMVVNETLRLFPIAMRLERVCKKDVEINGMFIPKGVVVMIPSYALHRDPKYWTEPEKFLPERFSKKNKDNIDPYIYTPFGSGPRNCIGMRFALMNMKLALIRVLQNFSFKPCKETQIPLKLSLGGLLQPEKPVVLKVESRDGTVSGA

In the case of `Cc1noc(C)c1Cn1cc(N2C(=O)CN(Cc3cccc(O)c3)C2=O)cn1` [S6821, 3-(1-((3,5-dimethylisoxazol-4-yl)methyl)-1H-pyrazol-4-yl)-1-(3-hydroxybenzyl)imidazolidine-2,4-dione], the inhibition at 10 µM (CYP3A4) is reported as 4%, the “Chromosome aberration (in vitro), Result” value [1] is reported as “Negative” and the “Malformations, fetuses (litters)” value ([2]; 125 mg/kg bw/day, of 347(25) evaluated) is reported as 3(2). The “Malformations, fetuses (litters)” value ([2]; 500 mg/kg bw/day, of 364(25) evaluated) was 2(2), the “Malformations, fetuses (litters)” value ([2]; 1000 mg/kg bw/day, of 327(22) evaluated) was 4(3) and the “Corpora Lutea” value ([2]; Mean, 125 mg/kg bw/day) was 15.4. The “Dead Fetuses” value ([2]; Mean, 125 mg/kg bw/day) was 0.0, the “Fetal Wt.” value ([2]; Mean, 125 mg/kg bw/day) was 5.7 g and the “Fetuses, Sex F” value ([2]; Mean, 125 mg/kg bw/day) was 6.8. For the same compound, the “Fetuses, Sex M” value ([2]; Mean, 125 mg/kg bw/day) was 7.1, the “Implant. Sites” value ([2]; Mean, 125 mg/kg bw/day) was 14.6 and the “Post- Implant. Loss” value ([2]; Mean, 125 mg/kg bw/day) was 0.7. For the same compound, the “Pre- Implant. Loss” value ([2]; Mean, 125 mg/kg bw/day) was 0.8, the “Resorptions Early” value ([2]; Mean, 125 mg/kg bw/day) was 0.7 and the “Resorptions Late” value ([2]; Mean, 125 mg/kg bw/day) was 0.0. The “Corpora Lutea” value ([2]; Mean, 500 mg/kg bw/day) was 16.6, the “Dead Fetuses” value ([2]; Mean, 500 mg/kg bw/day) was 0.0 and the “Fetal Wt.” value ([2]; Mean, 500 mg/kg bw/day) was 5.6 g. The “Fetuses, Sex F” value ([2]; Mean, 500 mg/kg bw/day) was 7.4, the “Fetuses, Sex M” value ([2]; Mean, 500 mg/kg bw/day) was 7.2 and the “Implant. Sites” value ([2]; Mean, 500 mg/kg bw/day) was 15.4. The “Post- Implant. Loss” value ([2]; Mean, 500 mg/kg bw/day) was 0.8, the “Pre- Implant. Loss” value ([2]; Mean, 500 mg/kg bw/day) was 1.2 and the “Resorptions Early” value ([2]; Mean, 500 mg/kg bw/day) was 0.8. The “Resorptions Late” value ([2]; Mean, 500 mg/kg bw/day) was 0.0, the “Corpora Lutea” value ([2]; Mean, 1000 mg/kg bw/day) was 16.9 and the “Dead Fetuses” value ([2]; Mean, 1000 mg/kg bw/day) was 0.0. The “Fetal Wt.” value ([2]; Mean, 1000 mg/kg bw/day) was 5.6 g, the “Fetuses, Sex F” value ([2]; Mean, 1000 mg/kg bw/day) was 7.4 and the “Fetuses, Sex M” value ([2]; Mean, 1000 mg/kg bw/day) was 7.5. The “Implant. Sites” value ([2]; Mean, 1000 mg/kg bw/day) was 15.8, the “Post- Implant. Loss” value ([2]; Mean, 1000 mg/kg bw/day) was 0.9 and the “Pre- Implant. Loss” value ([2]; Mean, 1000 mg/kg bw/day) was 1.1. For the same compound, the “Resorptions Early” value ([2]; Mean, 1000 mg/kg bw/day) was 0.9, the “Resorptions Late” value ([2]; Mean, 1000 mg/kg bw/day) was 0.0 and the “Dead Fetuses” value ([2]; Total, 125 mg/kg bw/day) was 0. For the same compound, the “Fetuses, Sex F” value ([2]; Total, 125 mg/kg bw/day) was 170, the “Fetuses, Sex M” value ([2]; Total, 125 mg/kg bw/day) was 177 and the “Implant. Sites” value ([2]; Total, 125 mg/kg bw/day) was 364. The “Post- Implant. Loss” value ([2]; Total, 125 mg/kg bw/day) was 17, the “Pre- Implant. Loss” value ([2]; Total, 125 mg/kg bw/day) was 20 and the “Resorptions Early” value ([2]; Total, 125 mg/kg bw/day) was 17. For the same compound, the “Resorptions Late” value ([2]; Total, 125 mg/kg bw/day) was 0, the “Corpora Lutea” value ([2]; Total, 500 mg/kg bw/day) was 415 and the “Dead Fetuses” value ([2]; Total, 500 mg/kg bw/day) was 0. The “Fetuses, Sex F” value ([2]; Total, 500 mg/kg bw/day) was 185, the “Fetuses, Sex M” value ([2]; Total, 500 mg/kg bw/day) was 179 and the “Implant. Sites” value ([2]; Total, 500 mg/kg bw/day) was 384. The “Post- Implant. Loss” value ([2]; Total, 500 mg/kg bw/day) was 20, the “Pre- Implant. Loss” value ([2]; Total, 500 mg/kg bw/day) was 31 and the “Resorptions Early” value ([2]; Total, 500 mg/kg bw/day) was 19. The “Resorptions Late” value ([2]; Total, 500 mg/kg bw/day) was 1, the “Corpora Lutea” value ([2]; Total, 1000 mg/kg bw/day) was 372 and the “Dead Fetuses” value ([2]; Total, 1000 mg/kg bw/day) was 0. For the same compound, the “Fetuses, Sex F” value ([2]; Total, 1000 mg/kg bw/day) was 162, the “Fetuses, Sex M” value ([2]; Total, 1000 mg/kg bw/day) was 165 and the “Implant. Sites” value ([2]; Total, 1000 mg/kg bw/day) was 347. The “Post- Implant. Loss” value ([2]; Total, 1000 mg/kg bw/day) was 20, the “Pre- Implant. Loss” value ([2]; Total, 1000 mg/kg bw/day) was 25 and the “Resorptions Early” value ([2]; Total, 1000 mg/kg bw/day) was 20. The “Resorptions Late” value ([2]; Total, 1000 mg/kg bw/day) was 0 and the “NOAEL for both maternal toxicity and embryo/fetal development” value ([2]; oral gavage, gestation days 6-20) was “NOAEL for both maternal toxicity and embryo/fetal development = 1000 mg/kg bw/day”.
